# Source: PubChem BioAssay
# VIM-2 inhibitor: VIM-2 metallo-beta-lactamase inhibitors, primary screen, biochemical, epi-absorbance readout, Pseudomonas aeruginosa enzyme; inhibition, % at 5.6 µM; purified VIM-2, nitrocefin hydrolysis, epi-absorbance fluorescence; hit rate 0.89% among 290,000;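 active = inhibition above the mean of all tested compounds plus 3 SD, cutoff set per screening run, cut at about 7.5% in these data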;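 also: red hydrolysis product quenches plate fluorescence so inhibitors raise well fluorescence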
# IMP-1 inh: IMP-1 metallo-beta-lactamase inhibitors, primary screen, biochemical, epi-absorbance readout, Pseudomonas aeruginosa enzyme; metallo-beta-lactamase IMP-1 (Pseudomonas aeruginosa); inhibition, % at 5.6 µM; purified IMP-1, nitrocefin hydrolysis, epi-absorbance fluorescence; hit rate 0.45% among 290,000;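 active = inhibition above the mean plus 3 SD of all compounds in the same screening run, cut at about 4.5% in these data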
#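 system = purified recombinant IMP-1 beta-lactamase | amount = 0.2 nM IMP-1, as dispensed | medium = HEPES buffer pH 7.1 with ZnSO4 and Brij 35 | times = 25 °C, 15 min preincubation, 25 min reaction | detection = plate fluorescence quenching by hydrolysis product, ex 480/em 530 nm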
# dFosB act-1: activators of delta FosB homodimer, primary screen, biochemical, fluorescence polarization, TAMRA-CDK5 oligo, single point | purified delta FosB; percent of positive-control signal above neutral wells | activation, % at 25 µM | hit rate 0.99% among 340,000 | AID 493131, 2011;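 active = mean activation above about 17%, with every replicate also reaching it, limit read from the data, passing the limit was not always enough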
# Target sequence (P13346 whole entry, looked up): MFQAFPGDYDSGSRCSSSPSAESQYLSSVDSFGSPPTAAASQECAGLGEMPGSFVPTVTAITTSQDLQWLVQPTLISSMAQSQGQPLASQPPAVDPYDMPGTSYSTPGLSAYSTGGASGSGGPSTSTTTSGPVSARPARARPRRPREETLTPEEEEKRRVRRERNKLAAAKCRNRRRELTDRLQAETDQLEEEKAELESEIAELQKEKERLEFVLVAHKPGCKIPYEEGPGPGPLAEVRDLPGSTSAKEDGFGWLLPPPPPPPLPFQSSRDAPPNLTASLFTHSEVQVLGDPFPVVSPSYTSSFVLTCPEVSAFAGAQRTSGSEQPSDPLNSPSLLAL
# m5-HT2A agonist: mouse Htr2a agonists via beta-arrestin recruitment, primary screen, cell-based, luminescence | CHO-K1 mHTR2A beta-arrestin complementation; percent of 30 µM serotonin response | activation, % at 7.6 µM | hit rate 0.66% among 360,000;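 active = activation above a run cutoff, the mean activation of all tested compounds plus 3 SD, cut at about 14% in these data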
# dFosB act-2: activators of mouse delta FosB DNA binding, confirmation, biochemical, fluorescence polarization, TAMRA-CDK5 oligo, cherry-picked samples. shares compounds with dFosB act-1. purified delta FosB; normalised: neutral wells 0, positive control 100. activation, % at 24.9 µM. 2,400 tested, under 10 active. AID 588690, 2011;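 active = highest replicate activation at or above 34% and every replicate reaching that threshold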;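 also: higher polarization means more probe DNA bound by delta FosB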
# A number is an active result; – = inactive; · = no result shown. Only some compounds are listed: those with a hit (about 2.5% of all), similar ones and a draw of the others.
SMILES,VIM-2 inhibitor,IMP-1 inh,dFosB act-1,m5-HT2A agonist,dFosB act-2
CCCOc1ccc(C2c3c(oc4cc(C)c(C)cc4c3=O)C(=O)N2CCCN(C)C)cc1 (stereo not drawn),–,–,28.2,–,–
NC(=O)COC(=O)c1oc2ccccc2c1CSc1ccc(Cl)cc1,–,–,17.5,–,–
CC1CC(=O)Nc2ccccc2N1S(=O)(=O)c1ccc(Cl)cc1 (stereo not drawn),–,–,–,–,·
Cc1ccc(NC(=O)CC2C(=O)N(Cc3ccccc3)C(=S)N2NC(=O)c2ccccc2)c(C)c1 (stereo not drawn),–,–,–,–,·
Nn1c(SCC(=O)Nc2ccc3c(c2)OCO3)nnc1-c1ccc(Cl)cc1,–,–,64,–,–
COc1ccc(S(=O)(=O)N2CCCC2CNC(=O)C(=O)NCCc2ccccc2)cc1 (stereo not drawn),·,·,–,–,·
CN1OC[C@@H]2CN[C@H](c3cccc(-c4ccccc4)c3)C[C@@H]21,·,·,–,–,·
NSc1nc(N)c2nc(-c3ccccc3)c(-c3ccccc3)nc2n1,–,–,–,–,·
CCN1CCN(c2c(C=O)c(Cl)nc3ccc(OC)cc23)CC1,–,–,27,–,–
Cn1ncc2c(=O)[nH]c(N)nc21,·,·,–,–,·
CC1(c2nnnn2-c2ccc3c(c2)OCCO3)CCC(=O)N1CCc1ccc(O)cc1 (stereo not drawn),·,·,·,–,·
CCOc1ncccc1C(=O)Nc1c(C)n(C)n(-c2ccccc2)c1=O,–,–,–,–,·
Cc1ccccc1Nc1nnc(SCC(=O)NCc2ccco2)s1,–,–,–,–,·
Cc1cccc(C)c1OCC(O)CN1CCC(CN2C(=O)c3cccc4cccc(c34)C2=O)CC1 (stereo not drawn),–,–,74.0,–,–
COc1ccc(N(CC(=O)Nc2ccc3c(c2)OCCO3)S(=O)(=O)c2c(C)noc2C)cc1,–,–,36.9,–,–
Cc1ccc(CNC(=S)Nc2ccc(NS(=O)(=O)c3ccc(C)cc3)cc2)cc1,–,–,18.8,–,–
Cc1ccc(S(=O)(=O)N2CC=C(C(=O)NCc3ccc(F)cc3)CC2)cc1,–,–,–,–,·
Cc1ccccc1OCC(O)CN1CCN(CCN2C(=O)c3cccc4cccc(c34)C2=O)CC1 (stereo not drawn),–,–,49.9,–,–
O=C(c1ccc(F)cc1)n1c(NCc2ccccc2)n[nH]c1=S,–,–,35,–,–
CCOC(=O)c1c(C)[nH]c(C(=O)OC(C)C(=O)NC2CCCCC2C)c1C (stereo not drawn),·,·,49.0,–,–
Cc1cc(OCc2nc(-c3ccc(NC(=O)c4cccnc4)cc3)no2)ccc1Cl,–,–,78,–,–
CCN(CC)CCCNc1cc(C)c(C#N)c2nc3ccccc3n12,·,·,·,–,·
CCOC(=O)[C@H]1[C@H]2COc3ccc(C)cc3[C@@H]2N2C(=O)CN(CC3CCCO3)C(=O)[C@@]12C (stereo partly drawn),·,·,–,–,·
CCOC(=O)[C@H]1[C@H]2COc3ccc(C)cc3[C@@H]2N2C(=O)[C@@H](C)NC(=O)[C@@]12C,·,·,–,–,·
C=CCn1c(SCC(=O)Nc2ccc(C(=O)O)cc2)nc2sc(C)c(C)c2c1=O,·,·,–,–,·
SMILES,VIM-2 inhibitor,IMP-1 inh,dFosB act-1,m5-HT2A agonist,dFosB act-2
COc1ccc(-c2ccc(/C=N/NC(=O)c3cccnc3)o2)c([N+](=O)[O-])c1,–,–,50,–,–
Nc1c(N(CCC2=CCCCC2)C(=O)COc2ccc(F)cc2Cl)c(=O)[nH]c(=O)n1Cc1ccccc1,·,·,29,–,–
COc1ccc(S(=O)(=O)N2CCOCC2)cc1NC(=O)CSc1ccc(F)cc1,·,·,–,–,·
Cc1c(C)c2ccc(O[C@@H]3O[C@H](CO)[C@H](O)[C@H](O)[C@H]3O)c(C)c2oc1=O,–,–,–,–,·
COc1ccc(NC(=O)c2cc(-c3ccc4c(c3)OCO4)on2)cc1,–,–,26,–,–
O=C(CN1C(=O)NC2(CCc3ccccc3C2)C1=O)Nc1ccc(Cl)cc1F (stereo not drawn),–,–,40.1,–,–
Fc1ccc(N2CCN(C3=Nc4cccc5cccc3c45)CC2)cc1,–,–,22,–,–
CCOc1ccccc1N(C(=O)c1snc(C(N)=O)c1N)C(C(=O)NCc1ccccc1)c1ccc(O)cc1 (stereo not drawn),–,–,–,–,·
CCOC(=O)C1CCCN(C(=O)c2cc(-c3ccco3)nc3ccccc23)C1 (stereo not drawn),·,·,–,–,·
O=S1(=O)N=C(Nc2ccc(S(=O)(=O)N3CCCCC3)cc2)c2ccccc21,–,–,47.2,–,–
O=C(CNC(=O)c1ccc(N2C(=O)c3ccccc3C2=O)cc1)OCC(=O)c1ccc(Cl)cc1,–,–,112.8,–,–
CN(Cc1ccc(Cl)s1)C(=O)CN1C(=O)N(C)C2(CCCCC2)C1=O,·,·,–,–,·
CCN1CCN(c2nc3c(C)cccn3c(=O)c2/C=C(\C#N)S(=O)(=O)c2ccc(Cl)cc2)CC1,–,–,48,–,–
CC1CCN(S(=O)(=O)c2ccc(S(=O)(=O)N3CCCC3)cc2)CC1,–,–,–,–,·
O=C(CSc1ccc(-c2nc3ccccc3[nH]2)cn1)Nc1ccc2c(c1)OCCO2,–,–,40,–,–
Cc1ccc(-n2nnc3c(=O)n(CC(=O)NCc4ccco4)cnc32)cc1,–,–,–,–,·
Cc1ccc(S(=O)(=O)c2nc(Nc3ccccc3N3CCOCC3)sc2Cl)cc1,–,–,22,–,–
Cc1cc(C)c(S(=O)(=O)N2CCc3ccccc32)c(C)c1,–,–,26.8,–,–
O=C(COc1ccc(Cl)cc1Cl)NCCCn1ccnc1,–,–,–,–,·
C#CCOCCOCCOCCNc1nc(N2CCN(C(=O)CCCCCCCCCCNC(=O)[C@H]([C@@H](C)CC)n3cc(CCCCN=C(N)N)nn3)CC2)nc(N2CCN(C(=O)CCCCCCCCCCNC(=O)[C@H](CO)n3cc(CCCCCN)nn3)CC2)n1,·,·,–,–,·
CC1(C(=O)NS(=O)(=O)c2ccc(F)cc2F)CCN1C(=O)CCc1ccc(Cl)cc1Cl (stereo not drawn),·,·,·,–,·
Cc1ccc(-c2cc(C(=O)NCCN3CCOCC3)c3ccccc3n2)o1,–,–,–,–,·
CN(C(=O)CSc1nnc(-c2ccco2)n1Cc1ccccc1)C1CCS(=O)(=O)C1 (stereo not drawn),·,·,–,–,·
CC(C)CCNC(=O)CCC(=O)NNc1nc2ccccc2c2nc(-c3ccccc3)nn12,–,–,56,–,–
CC(=O)c1ccc(NS(=O)(=O)c2ccc(N/C=C/C(=O)c3ccc(F)cc3)cc2)cc1,–,–,44,–,–
SMILES,VIM-2 inhibitor,IMP-1 inh,dFosB act-1,m5-HT2A agonist,dFosB act-2
COc1ccc(CNC(=O)CN(C(=O)CCC(=O)Nc2ccccn2)c2cccc(C)c2C)cc1,–,–,–,–,·
CCn1c(C)c(C2=CCN(S(=O)(=O)c3ccccc3)CC2)c2ccccc21,–,–,31,–,–
COc1ccc(-n2nc(C(=O)NCC(=O)Nc3cccc(Cl)c3)c3ccccc3c2=O)cc1,–,–,39.4,–,–
Cc1cccc(NC(=O)CNC(=O)[C@H]2O[C@@H](n3ccc(N)nc3=O)[C@H](O)[C@@H]2O)c1C,·,·,·,–,·
CC(=O)c1cccc(NC(=O)c2ccc(-c3c(C)noc3C)c3ccoc23)c1,·,·,·,–,·
CC(C)C(CCNCc1ccccn1)c1ccc(Cl)cc1 (stereo not drawn),–,–,–,–,·
Cc1cccc2c1-c1sc(C(=O)Nc3cccnc3)cc1CO2,–,–,32,–,–
